Measured values as given in ChEMBL document CHEMBL4229515, “A novel synthesis of 2-arylbenzimidazoles in molecular sieves-MeOH system and their antitubercular activity” (Bioorg Med Chem, 2018).
In brackets after ≈: the same amount, converted by molar mass.

Legend:
[1] = Lipophilicity, log P of the compound; assay type: physicochemical; conditions: octanol/water
[2] = tested on: Mycobacterium tuberculosis; assay: Antimycobacterial activity against Mycobacterium tuberculosis H37Rv by BACTEC 460 radiometric method; assay type: functional
Procedure, shortened: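 Radiometric BACTEC assay against the H37Rv strain, run per a previously reported method. Positive controls were rifampicin, streptomycin and isoniazid. The MIC was read in µM.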

[3] = target: DNA gyrase subunit A/DNA gyrase subunit B (Mycobacterium tuberculosis (strain ATCC 25618 / H37Rv), UniProt P9WG45+P9WG47); assay: Inhibition of Mycobacterium tuberculosis DNA gyrase supercoiling activity using relaxed pBR322 as substrate after 30 mins by agarose gel electrophoresis; assay type: protein-complex assay
Sequence of DNA gyrase subunit A/DNA gyrase subunit B (P9WG45 whole entry): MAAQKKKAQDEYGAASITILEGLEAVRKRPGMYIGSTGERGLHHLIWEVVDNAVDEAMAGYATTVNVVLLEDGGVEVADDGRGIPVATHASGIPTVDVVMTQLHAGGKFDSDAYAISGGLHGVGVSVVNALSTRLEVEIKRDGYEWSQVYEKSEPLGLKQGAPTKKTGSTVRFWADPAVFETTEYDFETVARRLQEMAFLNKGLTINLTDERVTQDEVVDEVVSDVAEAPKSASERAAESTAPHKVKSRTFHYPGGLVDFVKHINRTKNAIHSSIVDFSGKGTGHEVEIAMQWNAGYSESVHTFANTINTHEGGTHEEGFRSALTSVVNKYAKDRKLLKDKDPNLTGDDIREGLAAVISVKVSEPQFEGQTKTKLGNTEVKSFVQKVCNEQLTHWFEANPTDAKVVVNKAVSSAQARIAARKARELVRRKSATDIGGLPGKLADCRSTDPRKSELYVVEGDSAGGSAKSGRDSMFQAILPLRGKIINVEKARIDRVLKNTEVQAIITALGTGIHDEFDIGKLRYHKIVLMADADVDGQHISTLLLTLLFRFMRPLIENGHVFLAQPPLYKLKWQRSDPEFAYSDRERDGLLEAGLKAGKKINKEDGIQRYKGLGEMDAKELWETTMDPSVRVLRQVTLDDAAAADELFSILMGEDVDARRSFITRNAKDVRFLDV
Sequence of DNA gyrase subunit A/DNA gyrase subunit B (P9WG47 whole entry): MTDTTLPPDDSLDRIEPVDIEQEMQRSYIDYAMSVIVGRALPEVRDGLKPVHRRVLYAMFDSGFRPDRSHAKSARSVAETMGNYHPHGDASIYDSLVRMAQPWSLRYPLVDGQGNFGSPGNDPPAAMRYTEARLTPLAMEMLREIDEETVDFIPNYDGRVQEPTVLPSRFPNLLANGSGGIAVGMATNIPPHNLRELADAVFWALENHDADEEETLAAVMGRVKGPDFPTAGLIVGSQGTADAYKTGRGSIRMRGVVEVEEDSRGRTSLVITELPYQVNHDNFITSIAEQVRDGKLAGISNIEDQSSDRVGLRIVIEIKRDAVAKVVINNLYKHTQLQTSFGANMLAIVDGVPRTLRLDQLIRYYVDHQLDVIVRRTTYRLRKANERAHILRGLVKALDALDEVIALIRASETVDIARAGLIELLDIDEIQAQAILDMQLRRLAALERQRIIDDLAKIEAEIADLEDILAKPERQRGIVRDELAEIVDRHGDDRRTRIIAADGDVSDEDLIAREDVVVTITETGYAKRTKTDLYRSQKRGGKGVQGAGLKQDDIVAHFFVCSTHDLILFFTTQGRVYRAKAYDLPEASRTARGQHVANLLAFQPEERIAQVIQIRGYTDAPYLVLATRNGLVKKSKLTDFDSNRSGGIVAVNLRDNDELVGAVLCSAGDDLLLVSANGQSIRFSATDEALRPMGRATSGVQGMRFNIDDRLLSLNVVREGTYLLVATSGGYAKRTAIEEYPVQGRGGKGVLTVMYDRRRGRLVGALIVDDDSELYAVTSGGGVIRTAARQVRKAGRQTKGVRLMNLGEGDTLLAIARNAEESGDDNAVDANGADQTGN

| Structure (SMILES) | logP ([1]; read-out: logP) | MIC [2] | IC50 [3] | logP [1] |
| --- | --- | --- | --- | --- |
| COc1ccc2c(c1)nc(-c1ccc3c(c1)OCO3)n2Cc1ccc2c(c1)OCO2 | 4.26 | 24 µM (≈ 9.66 µg/mL) | 294 µM | – |
| COc1ccccc1-c1nc2ccccc2[nH]1 | 2.74 | 406 µM (≈ 91.1 µg/mL) | – | – |
| CO[C@H]1/C=C/O[C@@]2(C)Oc3c(C)c(O)c4c(O)c(c(/C=N/N5CCN(C)CC5)c(O)c4c3C2=O)NC(=O)/C(C)=C\C=C\[C@H](C)[C@H](O)[C@@H](C)[C@@H](O)[C@@H](C)[C@H](OC(C)=O)[C@@H]1C [RIFAMPIN] | – | 3 µM (≈ 2.47 µg/mL) | – | 3.72 |
| [H]/N=C(/N)N[C@H]1[C@H](O)[C@@H](O)[C@H](O[C@@H]2O[C@@H](C)[C@](O)(C=O)[C@H]2O[C@@H]2O[C@@H](CO)[C@H](O)[C@@H](O)[C@@H]2NC)[C@@H](N/C(N)=N\[H])[C@@H]1O [STREPTOMYCIN] | 8.01 | 4 µM (≈ 2.33 µg/mL) | – | – |
| COc1ccc2[nH]c(-c3ccc(F)cc3)nc2c1 | 2.9 | 103 µM (≈ 25 µg/mL) | 380 µM | – |
| NNC(=O)c1ccncc1 [ISONIAZID] | – | 1 µM (≈ 0.137 µg/mL) | – | 0.64 |
| COc1ccc2c(c1)nc(-c1ccc(F)cc1)n2Cc1ccc(F)cc1 | 5.02 | 285 µM (≈ 99.9 µg/mL) | – | – |
| Fc1ccc(Cn2c(-c3ccc(F)cc3)nc3ccccc32)cc1 | 5.51 | 312 µM (≈ 99.9 µg/mL) | – | – |
| Oc1ccc(-c2nc3ccccc3[nH]2)cc1 | 2.47 | 424 µM (≈ 89.1 µg/mL) | – | – |
| c1ccc2c(c1)nc(-c1ccc3c(c1)OCO3)n2Cc1ccc2c(c1)OCO2 | 2.64 | 67 µM (≈ 24.9 µg/mL) | 85.7 µM | – |
